According to ChEMBL document CHEMBL1122145, “Prostaglandins and congeners, 29. (16RS)-(+/-)-15-Deoxy-16-hydroxy-16-vinyl-prostaglandin E2, an orally and transdermally active hypotensive agent of prolonged duration” (1982):

Assays:
Type in all cases: functional
[1] = tested on: Rattus norvegicus; experiment: Intravenous antihypertensive effect in conscious, spontaneously hypertensive rats, Duration of action was determined at a compound dose of 10 ug/kg; 30-45
[2] = tested on: Rattus norvegicus; experiment: Intravenous antihypertensive effect in conscious, spontaneously hypertensive rats, Duration of action was determined at a compound dose of 100 ug/kg
[3] = tested on: Rattus norvegicus; experiment: Intravenous antihypertensive effect in conscious, spontaneously hypertensive rats, Duration of action was determined at a compound dose of 30 ug/kg; 45-50
[4] = tested on: Rattus norvegicus; experiment: Intravenous antihypertensive effect in conscious, spontaneously hypertensive rats a dose of 10 ug/kg
Method in brief: (§1)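 Male Okamoto spontaneously hypertensive rats (about 300 ± 20 g), restrained supine. The iliac artery was cannulated to a pressure recorder. After a stabilization period, the sodium salt was injected into the lateral caudal vein: acid dissolved in absolute ethanol, neutralized with 0.6 M NaHCO3, diluted in saline. Maximum fall in mean arterial blood pressure (mmHg), mean of two experiments.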

[5] = tested on: Rattus norvegicus; experiment: Intravenous antihypertensive effect in conscious, spontaneously hypertensive rats a dose of 100 ug/kg; method in brief: as §1
[6] = tested on: Rattus norvegicus; experiment: Intravenous antihypertensive effect in conscious, spontaneously hypertensive rats a dose of 30 ug/kg; method in brief: as §1
[7] = tested on: Rattus norvegicus; experiment: Intravenous antihypertensive effect in conscious, spontaneously hypertensive rats, Duration of action was determined at a compound dose of 10 ug/kg
[8] = tested on: Rattus norvegicus; experiment: Intravenous, antihypertensive effect in conscious, spontaneously hypertensive rats, Duration of action was determined at a compound dose of 100 ug/kg; 10-20
[9] = tested on: Rattus norvegicus; experiment: Intravenous, antihypertensive effect in conscious, spontaneously hypertensive rats, Duration of action was determined at a compound dose of 30 ug/kg
[10] = tested on: Rattus norvegicus; experiment: Intravenous, antihypertensive effect in conscious, spontaneously hypertensive rats, Duration of action was determined at a compound dose of 300 ug/kg; 25-30
[11] = tested on: Rattus norvegicus; experiment: Intravenous, antihypertensive effect in conscious, spontaneously hypertensive rats, Duration of action was determined at a compound dose of 500 ug/kg; 25-30
[12] = tested on: Rattus norvegicus; experiment: Intravenous antihypertensive effect in conscious, spontaneously hypertensive rats a dose of 300 ug/kg; method in brief: as §1
[13] = tested on: Rattus norvegicus; experiment: Intravenous antihypertensive effect in conscious, spontaneously hypertensive rats a dose of 500 ug/kg; method in brief: as §1

Compound | Duration [1] [min] | Duration [2] [min] | Duration [3] [min] | Max lowering MABP [4] [mmHg] | Max lowering MABP [5] [mmHg] | Max lowering MABP [6] [mmHg] | Duration [7] [min] | Duration [8] [min] | Duration [9] [min] | Duration [10] [min] | Duration [11] [min] | Max lowering MABP [12] [mmHg] | Max lowering MABP [13] [mmHg]
C=CC(O)(C/C=C/C1[C@H](O)CC(=O)[C@@H]1C/C=C/CCCC(=O)O)CCCC (stereo partly specified) | 30 | >200 | 45 | 30 | 65 | 55 | – | – | – | – | – | – | –
CCCCC[C@H](O)/C=C/[C@H]1[C@H](O)CC(=O)[C@@H]1C/C=C\CCCC(=O)O [DINOPROSTONE] | – | – | – | 60 | 72 | 72 | <5 | 10 | <5 | 25 | 25 | 70 | 50
